≈ marks a conversion by molar mass, not a printed value. Bridge positions count the residues as written; N and C are the ends. Square brackets hold non-standard residues; d marks the D form. Peptide text beside a SMILES is read from it. * marks the point of attachment. Palmitoyl = CCCCCCCCCCCCCCCC(=O)*; dOrn = NCCC[C@@H](N)C(=O)O; Orn = NCCC[C@H](N)C(=O)O

The values below come from ChEMBL document CHEMBL5104225, “Synthesis and structure-activity relationship studies of N-terminal analogues of the lipopeptide antibiotics brevicidine and laterocidine” (RSC Med Chem, 2022).

Holding throughout (format): functional
One assay deals with Klebsiella pneumoniae. The experiment in a line: Antibacterial activity against Klebsiella pneumoniae ATCC 13883 assessed as inhibition of bacterial growth incubated for 18 hrs by CLSI protocol based method. In outline: (§1)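 Single colonies from blood agar (16 h, 37 °C) grown in TSB at 37 °C, 220 rpm to OD600 ~0.5, then diluted in MHB to 2×10^5 CFU/mL. Mixed with serial MHB dilutions of DMSO stocks in polypropylene plates, sealed, and incubated 18 h at 37 °C, 600 rpm. MIC was taken as the lowest concentration with no visible growth; three technical replicates.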

For a further assay, the system named is Acinetobacter baumannii. The experiment in a line: Antibacterial activity against Acinetobacter baumannii ATCC 17961 assessed as inhibition of bacterial growth incubated for 18 hrs by CLSI protocol based method. The procedure, abridged:
as §1

A further assay concerns Escherichia coli. The experiment in a line: Antibacterial activity against Escherichia coli ATCC 25922 assessed as inhibition of bacterial growth incubated for 18 hrs by CLSI protocol based method. In outline:
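Broth microdilution MIC. Strain streaked from glycerol stock on sheep blood agar (16 h, 37 °C); a colony was grown in TSB at 37 °C, 220 rpm, to OD600 about 0.5. Cells were diluted in MHB to 2×10^5 CFU/mL and added 1:1 to serial dilutions in MHB in polypropylene plates.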

The next assay concerns Pseudomonas aeruginosa. The experiment in a line: Antibacterial activity against Pseudomonas aeruginosa PAO1 assessed as inhibition of bacterial growth incubated for 18 hrs by CLSI protocol based method. In outline:
as §1

The subject of the next assay is Staphylococcus aureus. The experiment in a line: Antibacterial activity against Staphylococcus aureus USA300 assessed as inhibition of bacterial growth incubated for 18 hrs by CLSI protocol based method. In outline:
as §1

Regarding `CCCCCCCCCCCCCCCC(=O)N[C@H](CC(N)=O)C(=O)N[C@H](Cc1ccc(O)cc1)C(=O)N[C@H](Cc1c[nH]c2ccccc12)C(=O)N[C@H](CCCN)C(=O)N[C@@H](CCCN)C(=O)NCC(=O)N[C@H](CCCN)C(=O)N[C@@H](Cc1c[nH]c2ccccc12)C(=O)N[C@@H]1C(=O)N[C@@H]([C@@H](C)CC)C(=O)NCC(=O)N[C@@H](CO)C(=O)O[C@@H]1C` (Palmitoyl-[dN][dY][dW][dOrn][Orn]G[dOrn]WTIGS; ester 9-C), the MIC in the assay on Klebsiella pneumoniae is > 32 mg/L; in the assay with Acinetobacter baumannii it was 32 mg/L (≈ 19.4 µM); in the assay with Escherichia coli, > 32 mg/L; in the assay with Pseudomonas aeruginosa, > 32 mg/L; in the assay with Staphylococcus aureus, > 32 mg/L.

Regarding `CC[C@H](C)[C@@H]1NC(=O)[C@@H](NC(=O)[C@H](Cc2c[nH]c3ccccc23)NC(=O)[C@@H](CCCN)NC(=O)CNC(=O)[C@H](CCCN)NC(=O)[C@@H](CCCN)NC(=O)[C@@H](Cc2c[nH]c3ccccc23)NC(=O)[C@@H](Cc2ccc(O)cc2)NC(=O)[C@@H](CC(N)=O)NC(C)=O)[C@@H](C)OC(=O)[C@H](CO)NC(=O)CNC1=O` (Ac-[dN][dY][dW][dOrn][Orn]G[dOrn]WTIGS; ester 9-C), the MIC in the assay with Klebsiella pneumoniae was > 32 mg/L; in the assay with Acinetobacter baumannii, > 32 mg/L; in the assay with Escherichia coli, > 32 mg/L; in the assay on Pseudomonas aeruginosa, 8 mg/L (≈ 5.52 µM); in the assay on Staphylococcus aureus, > 32 mg/L.

For `CC[C@H](C)[C@@H]1NC(=O)[C@@H](NC(=O)[C@H](Cc2c[nH]c3ccccc23)NC(=O)[C@@H](CCCN)NC(=O)CNC(=O)[C@H](CCCN)NC(=O)[C@@H](CCCN)NC(=O)[C@@H](Cc2c[nH]c3ccccc23)NC(=O)[C@@H](Cc2ccc(O)cc2)NC(=O)[C@H](N)CC(N)=O)[C@@H](C)OC(=O)[C@H](CO)NC(=O)CNC1=O`, the MIC in the assay with Klebsiella pneumoniae is > 32 mg/L; with Acinetobacter baumannii, > 32 mg/L; in the assay on Escherichia coli, > 32 mg/L; with Pseudomonas aeruginosa, 16 mg/L (≈ 11.4 µM); in the assay with Staphylococcus aureus, > 32 mg/L.

In the case of `CC[C@H](C)[C@@H]1NC(=O)[C@@H](NC(=O)[C@H](Cc2c[nH]c3ccccc23)NC(=O)[C@@H](CCCN)NC(=O)CNC(=O)[C@H](CCCN)NC(=O)[C@@H](CCCN)NC(=O)[C@@H](Cc2c[nH]c3ccccc23)NC(=O)[C@@H](Cc2ccc(O)cc2)NC(=O)[C@@H](CO)NC(C)=O)[C@@H](C)OC(=O)CNC(=O)CNC(=O)[C@H](CC(N)=O)NC1=O` (Ac-[dS][dY][dW][dOrn][Orn]G[dOrn]WTINGG; ester 9-C), the MIC in the assay on Klebsiella pneumoniae was > 32 mg/L; with Acinetobacter baumannii it was > 32 mg/L; with Escherichia coli, > 32 mg/L; in the assay on Pseudomonas aeruginosa, 16 mg/L (≈ 10.6 µM); in the assay with Staphylococcus aureus, > 32 mg/L.

Consider `CC[C@H](C)[C@@H]1NC(=O)[C@@H](NC(=O)[C@H](Cc2c[nH]c3ccccc23)NC(=O)[C@@H](CCCN)NC(=O)CNC(=O)[C@H](CCCN)NC(=O)[C@@H](CCCN)NC(=O)[C@@H](Cc2c[nH]c3ccccc23)NC(=O)[C@@H](Cc2ccc(O)cc2)NC(=O)[C@H](N)CO)[C@@H](C)OC(=O)CNC(=O)CNC(=O)[C@H](CC(N)=O)NC1=O` (H-[dS][dY][dW][dOrn][Orn]G[dOrn]WTINGG; ester 9-C), for which the MIC in the assay on Klebsiella pneumoniae, in the assay on Acinetobacter baumannii, with Escherichia coli, in the assay with Pseudomonas aeruginosa and with Staphylococcus aureus was > 32 mg/L throughout.

By MIC is commonly meant the lowest concentration that inhibits growth of the organism.
